Values after ≈ are worked out from the molar mass of the structure shown. Active and inactive are the calls of the source. The calls are words filed in the database; no cut-off is given here.

One may read the MIC as the lowest concentration found to suppress growth.

In experiment [1] the test system is Clostridioides difficile. The experiment is described as follows: Antimicrobial activity against Clostridioides difficile CD10463 incubated for 20 to 24 hrs by broth microdilution method. It counts as functional. In outline:
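Broth microdilution in pre-reduced BHIS using two-fold serial dilutions and ~5 × 10⁵ cfu/mL inoculum. Incubated 20–24 h at 37°C, anaerobic (8% H₂, 8% CO₂, 84% N₂). MIC read by the Lambert-Pearson method; duplicates.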
A general note: Dilution methods test growth across graded concentrations, often in twofold steps.

The test system of experiment [2] is Clostridioides difficile. The experiment is described as follows: Suppression of relapse of Clostridioides difficile 630 infection in cefoperazone-treated C57BL/6J mouse model of recurrent Clostridioides difficile 630 infection assessed as reduction in histopathological summary scores at 0.4 mg/ml, po for 5 days from day 4 to 9 after infection with spores measured on day day 14. It counts as functional, organism-based.

The test system of experiment [3] is Clostridioides difficile. The experiment is described as follows: Suppression of relapse of Clostridioides difficile 630 infection in cefoperazone-treated C57BL/6J mouse model of recurrent Clostridioides difficile 630 infection assessed as reduction in group-Bacteroidaceae level at 0.4 mg/ml, po for 5 days from day 4 to 9 after infection with spores measured on day day 14. It counts as functional, organism-based. In outline: (§1)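 Infection model: cefoperazone 0.5 mg/ml in drinking water for 5 days, 2-day washout, then 10⁵ strain 630 spores by gavage. Vancomycin 0.4 mg/mL in drinking water, days 4–9. Cecal tissue snips taken at day 14 necropsy; gut bacterial community profiled by 16S rRNA gene sequencing on Illumina MiSeq. n=6 per group.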

The test system of experiment [4] is Clostridioides difficile. The experiment is described as follows: Suppression of relapse of Clostridioides difficile 630 infection in cefoperazone-treated C57BL/6J mouse model of recurrent Clostridioides difficile 630 infection assessed as reduction in group-Proteobacteria level at 0.4 mg/ml, po for 5 days from day 4 to 9 after infection with spores measured on day day 14. It counts as functional, organism-based. In outline: as §1

The subject of experiment [5] is Clostridioides difficile. The experiment is described as follows: Suppression of relapse of Clostridioides difficile 630 infection in cefoperazone-treated C57BL/6J mouse model of recurrent Clostridioides difficile 630 infection assessed as reduction in microbial load in feces (total vegetative cells plus spores) at 0.4 mg/ml, po for 5 days from day 4 to 9 after infection with spores and measured on day 3 after drug cessation. It counts as functional, organism-based. In outline:
(§2)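 Strain 630 spore challenge (10⁵, gavage) of cefoperazone-treated mice; vancomycin 0.4 mg/mL in drinking water on days 4–9. Feces diluted 1:10 in PBS and settled anaerobically 30 min. Ten-fold dilutions plated on TCCFA, incubated anaerobically at 37°C for 24 h. Result is CFU/g feces of total vegetative cells plus spores from unheated samples. Mixed-effect model with Tukey post test.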

The test system of experiment [6] is Clostridioides difficile. The experiment is described as follows: Suppression of relapse of Clostridioides difficile 630 infection in cefoperazone-treated C57BL/6J mouse model of recurrent Clostridioides difficile 630 infection assessed as reduction in microbial load (total vegetative cells plus spores) at 0.4 mg/ml, po for 5 days from day 4 to 9 after infection with spores and measured on day 7. It counts as functional, organism-based. In outline:
as §2

Experiment [7] relates to Clostridioides difficile. The experiment is described as follows: Suppression of relapse of Clostridioides difficile 630 infection in cefoperazone-treated C57BL/6J mouse model of recurrent Clostridioides difficile 630 infection assessed as reduction in weight loss at 0.4 mg/ml, po for 5 days from day 4 to 9 after infection with spores and measured on day 14. It counts as functional. Set-up: scale not given: the % may be the effect or the level left. In outline:
(§3)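 Cefoperazone 0.5 mg/ml in drinking water for 5 days, then 2-day washout, in 5-week-old male and female C57BL/6J mice. Oral gavage of 10⁵ C. difficile 630 spores on day 0. Vancomycin 0.4 mg/mL given in drinking water ad libitum on days 4–9. Body weight recorded daily and clinical signs watched for 14 days; n=6 per group.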

For experiment [8], the system named is Clostridioides difficile. The experiment is described as follows: Suppression of relapse of Clostridioides difficile 630 infection in cefoperazone-treated C57BL/6J mouse model of recurrent Clostridioides difficile 630 infection assessed as reduction in clinical illness at 0.4 mg/ml, po for 5 days from day 4 to 9 after infection with spores measured on day day 14. It counts as functional, organism-based. In outline:
as §3

In experiment [9] the test system is Clostridioides difficile. The experiment is described as follows: Suppression of relapse of Clostridioides difficile 630 infection in cefoperazone-treated C57BL/6J mouse model of recurrent Clostridioides difficile 630 infection assessed as reduction in body weight loss at 0.4 mg/ml, po for 5 days from day 4 to 9 after infection with spores and […] after drug cessation. It counts as functional, organism-based. A digest of the protocol:
as §3

For experiment [10], the system named is Clostridioides difficile. The experiment is described as follows: Suppression of relapse of Clostridioides difficile 630 infection in cefoperazone-treated C57BL/6J mouse model of recurrent Clostridioides difficile 630 infection assessed as reduction in body weight loss at 0.4 mg/ml, po for 5 days from day 4 to 9 after infection with spores and […]. It counts as functional, organism-based. In outline: as §3

Regarding `O=C(Nc1ccc(Oc2ccc(Cl)cc2)cc1)c1cc(Cl)cc(Cl)c1O`, the MIC in the experiment with Clostridioides difficile [1] is 1.4 µM (≈ 0.572 µg/mL).
In the case of `O=C(Nc1cc([N+](=O)[O-])c(Oc2ccc(Cl)cc2)c([N+](=O)[O-])c1)c1cc(Cl)cc(Cl)c1O`, the MIC against Clostridioides difficile [1] was > 2 µM.
Take `CN[C@H](CC(C)C)C(=O)N[C@H]1C(=O)N[C@@H](CC(N)=O)C(=O)N[C@H]2C(=O)N[C@H]3C(=O)N[C@H](C(=O)N[C@H](C(=O)O)c4cc(O)cc(O)c4-c4cc3ccc4O)[C@H](O)c3ccc(c(Cl)c3)Oc3cc2cc(c3O[C@@H]2O[C@H](CO)[C@@H](O)[C@H](O)[C@H]2O[C@H]2C[C@](C)(N)[C@H](O)[C@H](C)O2)Oc2ccc(cc2Cl)[C@H]1O` [VANCOMYCIN]: the outcome with Clostridioides difficile [2], in the experiment with Clostridioides difficile [3], in the experiment on Clostridioides difficile [4], with Clostridioides difficile [5], in the experiment on Clostridioides difficile [8] and in the experiment with Clostridioides difficile [9] was inactive. The outcome in the experiment with Clostridioides difficile [6] and with Clostridioides difficile [10] was Active. In the experiment with Clostridioides difficile [7], the Activity was 10 - 26%. In the experiment on Clostridioides difficile [1], the MIC amounted to 2.1 µM (≈ 3.04 µg/mL).
`N#Cc1cc(NC(=O)c2cc(Cl)cc(Cl)c2O)ccc1Oc1ccc(Cl)cc1`: 0.37 µM (≈ 0.16 µg/mL) was the least that counted as inhibitory against Clostridioides difficile [1] (MIC).
In the case of `O=C(Nc1cc(I)c(Oc2ccc(Cl)cc2)c(I)c1)c1cc(Cl)cc(Cl)c1O`, the minimum inhibitory concentration (MIC) in the experiment with Clostridioides difficile [1] came out at 0.075 µM (≈ 0.0495 µg/mL).
Same read-out and setting: under `O=C(Nc1ccc(Oc2ccc(Cl)cc2)c(F)c1)c1cc(Cl)cc(Cl)c1O` stands 0.135 µM (≈ 0.0576 µg/mL); under `O=C(Nc1ccc(Oc2ccc(Cl)cc2)c(I)c1)c1cc(Cl)cc(Cl)c1O`, 0.6 µM (≈ 0.321 µg/mL); under `O=C(Nc1ccc(Oc2ccc(Cl)cc2)cc1Br)c1cc(Cl)cc(Cl)c1O`, 0.18 µM (≈ 0.0878 µg/mL).
On to `O=C(Nc1ccc(Oc2ccc(Cl)cc2)c(Cl)c1)c1cc(Cl)cc(Cl)c1O`, for which the MIC against Clostridioides difficile [1] came to 0.11 µM (≈ 0.0487 µg/mL).
On the same count and under the same terms, for `COc1cc(Oc2ccc(Cl)cc2)ccc1NC(=O)c1cc(Cl)cc(Cl)c1O` the value was 3.6 µM (≈ 1.58 µg/mL); for `O=C(Nc1ccc(Oc2ccc(Cl)cc2)cc1I)c1cc(Cl)cc(Cl)c1O`, 0.17 µM (≈ 0.0909 µg/mL); for `COc1cc(NC(=O)c2cc(Cl)cc(Cl)c2O)ccc1Oc1ccc(Cl)cc1`, 2.6 µM (≈ 1.14 µg/mL).
In the case of `O=C(Nc1ccc(Oc2ccc(Cl)cc2)c(Br)c1)c1cc(Cl)cc(Cl)c1O`, the MIC in the experiment with Clostridioides difficile [1] was 0.1 µM (≈ 0.0488 µg/mL).
